HTR5A inv ag = counter-screen for OPRM1-OPRD1 inverse agonists: human HTR5A inverse agonism. P47898. HTR5A cell line, luminescence. inhibition, % at 9.3 µM. 0.083% of 340,000 active. AID 504634; in the data active = inhibition mostly above about 23%, no sharp cut-off; inactive = mostly below about 18%;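 also: 0% = cells with DMSO and 100% = no-cell wells with DMSO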
OPRM1-OPRD1 inv = mu-delta opioid heterodimer inverse agonism; P35372+P41143; cell-based MOR-DOR heterodimer luminescence; inhibition, % at 9.3 µM; 0.21% of 340,000 active; in the data active = inhibition above about 22%, passing the limit was not always enough;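 also: 0% = cells with DMSO and 100% = wells without cells with DMSO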
MC4R barr agon = agonists of human melanocortin 4 receptor (MC4R) beta-arrestin; P32245; U2OS MC4R beta-arrestin complementation, luminescence; percent of melanotan II response, DMSO zero; activation, % at 8.9 µM; 0.98% of 360,000 active; AID 540308;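 active = activation above a per-plate cutoff, the mean activation of sample wells on that plate plus 3 SD, cut at about 8% in these data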
Target sequence (P32245 whole entry, looked up): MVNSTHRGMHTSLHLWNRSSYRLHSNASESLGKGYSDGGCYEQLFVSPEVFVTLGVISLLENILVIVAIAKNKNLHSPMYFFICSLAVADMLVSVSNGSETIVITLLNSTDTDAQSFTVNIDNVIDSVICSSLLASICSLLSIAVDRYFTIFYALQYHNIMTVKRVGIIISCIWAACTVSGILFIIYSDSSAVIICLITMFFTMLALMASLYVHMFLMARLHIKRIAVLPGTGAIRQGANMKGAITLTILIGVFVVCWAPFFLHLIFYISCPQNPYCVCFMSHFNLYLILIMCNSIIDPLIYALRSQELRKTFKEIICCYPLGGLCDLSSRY
HTR5A ag ctr = HTR5A agonism, opioid heterodimer counter-screen. P47898. HTR5A agonist assay, luminescence, cell-based. activation, % at 9.3 µM. 0.61% of 340,000 active. AID 504692; in the data active = activation mostly above about 9.5%, no sharp cut-off; inactive = mostly below about 7.6%;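 also: 0% = cells with vehicle only and 100% = reference agonist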
OPRM1-OPRD1 ag = OPRM1-OPRD1 heterodimerization agonism; P35372+P41143; cells, luminescence; activation, % at 9.3 µM; 0.3% of 340,000 active; AID 504326; in the data active = activation above about 18%;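 also: 0% = vehicle-treated cells and 100% = reference agonist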
MC4R antag cAMP = human MC4R antagonism in cAMP assay; inhibition, % at 6.5 µM; MC4R-expressing cells, MTII-stimulated cAMP, LANCE TR-FRET; 0.48% of 360,000 active; P32245;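 active = inhibition above its plate's cutoff, the mean of tested wells on that plate plus 3 SD, cut at about 29% in these data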;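 also: 0% = Melanotan II alone and 100% = Melanotan II plus saturating MCL0020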
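Material: human MC4R-expressing U2OS cells. Probe or stimulus: Melanotan II challenge. Dosing: 6.5 µM single dose. Times: 30-min compound, 1-h challenge, 1-h detection, room temperature. Technique: TR-FRET with Eu-cAMP and labeled anti-cAMP, 671 nm. Replication: singlicate.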
MC4R barr ag = human MC4R beta-arrestin agonism confirmation; AID 602192; U2OS MC4R beta-arrestin recruitment, luminescence; scaled DMSO 0%, Melanotan II 100%; shares compounds with MC4R barr agon; 31% of 2,400 active; activation, % at 8.9 µM;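 active = mean activation across replicates above the hit cutoff set in the earlier primary screen, cut at about 8% in these data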
MOR DOR agonist = OPRM1-OPRD1 heterodimer agonism counter-screen. shares compounds with MC4R barr agon. U2OS PathHunter beta-arrestin, beta-gal luminescence; percent of deltorphin B response, DMSO zero. activation, % at 9.2 µM. 5.8% of 2,400 active;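 active = mean activation across replicates exceeds the hit threshold derived in the earlier primary screen, cut at about 18% in these data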;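 also: 100% = deltorphin B at 0.9 µM final and 0% = DMSO alone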
Numbers without * were called inactive; . = no result shown. Hits are enriched below; roughly 2.4% of the tested compounds scored in any of these assays.

SMILES	HTR5A inv ag	OPRM1-OPRD1 inv	MC4R barr agon	HTR5A ag ctr	OPRM1-OPRD1 ag	MC4R antag cAMP	MC4R barr ag	MOR DOR agonist
COc1ccccc1NC(=O)NC1(C(=O)N2CCC(C)CC2)CCCCC1	-3.8	21.4	-0.4	1.4	-4.0	3.2	.	.
O=c1[nH]c(CSc2nc(-c3ccc(F)cc3)cs2)nc2ccccc12	-9.6	9.6	9.6*	-4.2	-1.9	-27.1	1.5	3.8
COCCCNC(=O)c1c(N)n(/N=C/c2cccs2)c2nc3ccccc3nc12	-21.1	-0.4	3.3	-2.4	0.1	4.0	.	.
CCOc1ccc2oc(C(=O)OCC(=O)NCc3ccc(OC)cc3)c(C)c2c1	-16.0	10.1	29.7*	8.7	-2.7	-2.8	1.2	7.0
O=c1[nH]c(/C=C/c2cccc3ccccc23)nc2ccccc12	-18.8	-14.1	15.9*	4.1	2.8	0.9	1.5	1.8
CC1(C2CC2)NC(=O)N(CC(=O)N2CCN(c3ccc(F)cc3)CC2)C1=O (stereo unspecified)	-6.6	5.2	-2.8	1.9	-0.8	19.0	.	.
CCOc1cc(/C=N/NC(=O)c2nn(C)cc2Br)ccc1OCc1ccccc1Cl	5.1	6.3	12.0*	-1.9	-1.1	-8.6	0.5	2.8
COc1ccc2oc(C(=O)Nc3ccc(C)cn3)c(C)c2c1	-23.1	5.6	12.7*	3.9	-0.9	-4.4	5.5	5.4
Cc1nc(NC(=O)CSc2nc3cccnc3n2C2CCCCC2)sc1C	-12.9	-14.5	9.6*	3.6	2.7	-3.2	-2.4	6.8
CN(Cc1ccco1)C(=O)CN1C(=O)NC2(CCCCC2)C1=O	2.1	14.5	-1.8	0.8	-3.7	7.7	.	.
COC(=O)C(Sc1ccc(Cl)cc1)C1SC(=S)N(Cc2ccccc2)C1=O (stereo unspecified)	.	.	-2.8	.	.	-9.5	.	.
COc1cccc(CC(=O)Nc2ccc(N3CCOCC3)c(S(=O)(=O)Nc3ccccc3OC)c2)c1	-0.2	1.5	-0.8	-5.3	-0.4	4.1	.	.
O=C1CCc2cc(S(=O)(=O)N3CCN(c4ccccc4)CC3)cc3c2N1CCC3	5.9	22.7	-2.3	0.7	-4.7	5.2	.	.
COc1ccc(NC(=O)c2nc[nH]c2C(=O)N(C)Cc2ccccc2)cc1	-2.1	-0.2	-0.7	-0.6	0.0	2.8	.	.
O=C(CSc1nc2ccc(NC(=O)CSc3nnnn3-c3ccccc3)cc2s1)Nc1ccccc1	-7.2	-6.4	14.3*	5.7	1.2	18.2	7.5	4.2
COc1ccc(-c2sc3cc4c(cc3c2C#CC2(N)CCCCC2)OCO4)cc1	-50.6	-13.9	16.1*	2.7	2.6	3.2	6.4	4.1
COCCCNC(=O)c1ccc(S(=O)(=O)c2ccc(Cl)cc2)c(NC(C)=O)c1	-8.7	8.7	-0.4	2.5	-1.9	-3.5	.	.
Cc1ccc(C2=Nc3ccccc3N=C(c3ccco3)C2)c(O)c1	3.9	-4.0	16.8*	5.4	0.7	6.5	3.7	3.4
CCOc1cc(S(=O)(=O)Nc2cc(C)cc(C)c2)ccc1Cl	-37.5	-63.0	9.6*	5.2	11.6	-2.4	5.7	8.3
O=C(COc1ccc(Br)cc1Cl)NC(=S)Nc1ccccn1	10.2	-16.4	0.7	-2.8	2.9	-0.7	.	.
CCOC(=O)c1sc(N(Cc2ccccc2)C(=O)COC(=O)c2ccccc2O)nc1C	-6.7	1.4	-1.1	2.5	-0.2	-3.6	.	.
O=C(NC(=S)Nc1ccccc1)c1cncc(C#Cc2ccccc2)c1	-12.4	-2.3	13.9*	1.2	0.4	-0.5	0.4	1.6
COc1ccc(S(=O)(=O)NCCN2CCNC2=O)cc1OC	.	.	-0.1	.	.	8.0	.	.
Cc1ccc(C)c(OCCC(=O)OCC(=O)NC(=O)NC2CCCC2)c1	-2.1	-46.6	13.9*	1.0	7.3	7.6	3.1	8.0
